The values that follow come from PubChem BioAssay.

Assay [1] in a line: inhibitors of TNFa-induced NFkB p65 translocation, primary screen, imaging, HUVEC, MLSMR starter and 10KST1 sets (AID 438;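 active = inhibition above 20% together with a positive visual image hit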;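 also: compound added about 3h40 before a 20 min TNFalpha stimulation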;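 as to inhibition: signal is the nuclear over cytoplasmic p65 intensity ratio per well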). The note with it: HUVEC TNFa-induced p65 nuclear translocation; cell count: measured here: nuclei count (cytotoxicity indicator), at 2.08 µM; inhibition: at 2 µM, stronger effect = higher value, 0% TNFa-plus-vehicle, 100% no-TNFa wells.
Assay [2] in a line: endothelial E-selectin expression blockers – imaging, HUVEC, immunofluorescence, MLSMR starter and 10KST1 sets, primary screen (AID 487;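 active = visually confirmed hit in the image check and inhibition above 20%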;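 as to inhibition: signal is fraction of cell area covered by stained E-selectin grains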;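 as to nuclei count: 100% = median nuclei count of all wells on the same plate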). The note with it: HUVEC TNFalpha-induced E-selectin immunofluorescence imaging, at 2 µM; inhibition: stronger effect = higher value; nuclei count: measured here: cell number, toxicity.
Assay [3] in a line: Primary imaging screen for DUSP6 inhibitors that restore phospho-Erk in transfected HeLa cells, chemical complementation (AID 609;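 active = compounds giving at least 50% inhibition in the cell-based MKP-3 phosphatase rescue imaging test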;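 as to inhibition: phospho-Erk level distribution per well compared with pooled transfected vehicle control wells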). As to conditions: HeLa MKP-3 transfected, phospho-Erk imaging KS statistic, at 10 µM, cells stimulated with TPA for 15 min.
Assay [4] has as its target Dual specificity protein phosphatase 6 (Homo sapiens) (UniProt Q16828). The description is as above. The note with it: HeLa MKP-3 transfected, phospho-Erk imaging KS statistic; at 10 µM; stronger effect = higher value; cells stimulated with TPA for 15 min.
The target in assay [5] is Voltage-gated potassium channel subunit beta-2 (Rattus norvegicus) (UniProt P62483). In words: inhibitors of rat Kvbeta2 reductase activity – biochemical, NADPH fluorescence, primary screen (AID 622).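 Also: slope of raw intensity against log time taken from 70 to 1610 s.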 As to conditions: recombinant KvBeta, 4-cyanobenzaldehyde reduction, at 10 µM, stronger effect = higher value.
Sequence of Voltage-gated potassium channel subunit beta-2 (Rattus norvegicus) (P62483 whole entry, looked up): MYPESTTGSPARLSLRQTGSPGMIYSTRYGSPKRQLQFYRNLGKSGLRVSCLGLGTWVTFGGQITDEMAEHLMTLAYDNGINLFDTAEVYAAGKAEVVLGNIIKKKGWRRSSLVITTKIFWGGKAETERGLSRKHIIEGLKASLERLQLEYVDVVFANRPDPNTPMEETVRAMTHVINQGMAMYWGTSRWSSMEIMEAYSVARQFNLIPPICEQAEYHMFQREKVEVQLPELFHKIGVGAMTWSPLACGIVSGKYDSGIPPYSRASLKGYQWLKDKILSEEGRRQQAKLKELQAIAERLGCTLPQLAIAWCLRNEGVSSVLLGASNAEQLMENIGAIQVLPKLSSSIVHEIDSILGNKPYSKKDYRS
For assay [6] the target is unchanged. As to the kind of experiment: enhancers of rat Kvbeta2 NADPH turnover – biochemical, NADPH fluorescence, primary screen (AID 623;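 active = NADPH fluorescence slope more negative than the mean of all samples by about 3 SD, 99.7% confidence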;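 also: fluorescence intensity change per second fitted from 20 to 320 s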). The note with it: Recombinant KvBeta, NADPH fluorescence decrease slope, 10 min; at 10 µM; stronger effect = lower value.
For assay [7], the target named is Alpha-2C adrenergic receptor (Homo sapiens) (UniProt P18825). In words: compounds altering alpha2C-coupled GIRK flux – cell-based, HEK293 alpha2C/GIRK1/2, thallium flux, primary screen (AID 624;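 active = fluorescence slope after compound addition differing from the mean of all screened samples at 99.7% confidence, in either direction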;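 also: slope of fluorescence ratio to pre-addition baseline per second over 15 to 24 s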). As to conditions: thallium flux BTC fluorescence, at 10 µM, actives lie on both sides.
Sequence of Alpha-2C adrenergic receptor (Homo sapiens) (P18825 whole entry, looked up): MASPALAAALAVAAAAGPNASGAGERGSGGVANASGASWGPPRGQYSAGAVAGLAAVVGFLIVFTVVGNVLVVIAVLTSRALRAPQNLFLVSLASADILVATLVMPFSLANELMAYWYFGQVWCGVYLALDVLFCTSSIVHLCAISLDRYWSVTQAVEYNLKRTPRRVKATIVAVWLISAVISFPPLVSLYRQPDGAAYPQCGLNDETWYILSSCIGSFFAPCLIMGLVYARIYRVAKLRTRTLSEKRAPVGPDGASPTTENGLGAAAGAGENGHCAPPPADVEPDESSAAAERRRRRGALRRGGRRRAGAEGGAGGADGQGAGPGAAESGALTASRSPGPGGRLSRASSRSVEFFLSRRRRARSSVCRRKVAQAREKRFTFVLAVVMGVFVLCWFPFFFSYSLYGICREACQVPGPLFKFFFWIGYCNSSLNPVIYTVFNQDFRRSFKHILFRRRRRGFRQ
A short description of assay [8]: inhibitors of larval lipid processing in zebrafish, primary screen, whole organism, PED6 fluorescence, gall bladder and intestine (AID 686;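 active = a full or partial loss of lipid-probe fluorescence in the fish gall bladder, intestine or both, judged by eye; inactive = no fluorescence loss, or compound toxic to the fish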;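 also: larvae 5 to 7 days old with five fish per well; signal comes from phospholipase A2 cleavage of quenched PED6 carried via bile; overnight exposure to compound and PED6 before scoring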). As to conditions: Zebrafish larvae PED6 lipid processing, fluorescence scoring; screened at 20 µM (by protocol). A digest of the protocol:
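Test system – live zebrafish larvae aged 5-7 days, whole organism · Buffer or medium – E3 fish medium · Reagent – quenched phospholipase substrate PED6, 100 nM final, ingested by larvae · Doses – 20 µM single dose · Incubation – overnight compound and PED6 incubation · Technique – visual fluorescence microscopy scoring of gall bladder, gut · Read-out basis – visual per-well fluorescence inhibition score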

A short description of assay [9]: loss of swimming-algae plug formation – whole organism, Chlamydomonas reinhardtii, WT vs cilia-less mutant, absorbance, 96-well, primary screen (AID 463189;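 active = inhibition at or above 50% relative to wild type and mutant plate controls; inactive = inhibition below 50%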;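 also: 0% = wild type cc124 cells in DMSO and 100% = ciliumless bld1 mutant cells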). As to conditions: Chlamydomonas reinhardtii gravitaxis, OD600 absorbance, 2 days; at 10 µM; stronger effect = higher value.
Where [10] appears, read: measured here: cell density z-score.
[11] abbreviates: measured here: nuclear c-Myc green intensity z-score.
Setting [12] is: measured here: nuclear pErk red intensity z-score, stronger effect = higher value.

As a reminder, the inhibition is the drop in the measured response relative to a control, in per cent.

Activity calls are given as the source filed them.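 The calls were made as follows, unless noted: active = fluorescence slope higher than the sample average by over 3 SD (cut at about -0.22 in these data, passing the limit was not always enough); inactive = the rest.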

Sequence of Dual specificity protein phosphatase 6 (Homo sapiens) (Q16828 whole entry, looked up): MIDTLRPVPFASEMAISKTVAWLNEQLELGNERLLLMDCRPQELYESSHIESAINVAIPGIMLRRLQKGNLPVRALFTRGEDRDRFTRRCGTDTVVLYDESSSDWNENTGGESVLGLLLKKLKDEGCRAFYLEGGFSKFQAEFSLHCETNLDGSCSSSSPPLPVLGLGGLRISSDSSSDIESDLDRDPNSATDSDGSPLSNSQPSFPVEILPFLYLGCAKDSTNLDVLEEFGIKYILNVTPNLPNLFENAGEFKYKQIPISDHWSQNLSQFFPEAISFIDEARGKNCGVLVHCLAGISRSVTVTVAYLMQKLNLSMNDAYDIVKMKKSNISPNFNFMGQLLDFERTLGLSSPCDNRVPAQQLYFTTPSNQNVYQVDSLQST

As to `COc1cc(C2C(C(=O)c3ccc(C)o3)=C(O)C(=O)N2c2cc(C)on2)cc(OC)c1OC` (centres undefined), the cell count in assay [1] came out at 531. Besides, the inhibition in assay [1] is -0.1% (inactive); in assay [2], -101% (inactive); in [4] it was 19.3% (inactive); in assay [9], -18.1% (inactive). For the same molecule, in assay [2], the nuclei count stood at 125%. The z-score in assay [3] (setting [10]) is 1.95; in [3] (setting [11]) it was 0.514; in assay [3] (setting [12]), -0.298. In addition, the fluorescence slope in assay [5] was -0.507 (inactive). The NADPH fluorescence slope in [6] was -9.6e-06 (inactive). Besides, the slope in [7] is 0.00526 (inactive). Moreover, the call in assay [8] was inactive.
Consider `Cn1c(=O)c2c(nc(N3CCN(Cc4ccccc4)CC3)n2CC(=O)c2ccccc2)n(C)c1=O`, for which the cell count in assay [1] was found to be 669. For the same molecule, the inhibition was 0.5% (inactive) in assay [1], -198% (inactive) in [2], 7.73% (inactive) in assay [4] and -14.6% (inactive) in [9]. In assay [2], this molecule showed a nuclei count of 155%. Moreover, the z-score is 0.319 in assay [3] (setting [10]), -0.211 in assay [3] (setting [11]) and 0.974 in assay [3] (setting [12]). Further, the fluorescence slope in assay [5] was -0.533 (inactive). Also, the NADPH fluorescence slope in assay [6] is -0.000101 (inactive). For the same molecule, the slope in assay [7] is 0.00454 (inactive). For the same molecule, in assay [8], the molecule was called inactive.
In the case of `COC(=O)C1C(=O)CC(C)(O)C(C(=O)OC)C1c1ccccc1F` (centres undefined), the cell count in [1] was determined as 586. For the same molecule, the inhibition in assay [1] is -1.8% (inactive); in assay [2], -42.2% (inactive); in assay [4], 7.83% (inactive); in assay [9], -7% (inactive). The nuclei count in [2] stood at 178%. Besides, the results for the z-score in assay [3] (setting [10]), in [3] (setting [11]) and in assay [3] (setting [12]) were -1.74, -0.438 and 1.61, respectively. In addition, the fluorescence slope in assay [5] is -0.345 (inactive). The NADPH fluorescence slope in [6] was -3.4e-05 (inactive). The slope in assay [7] is 0.00488 (inactive). For the same molecule, in assay [8], the call was inactive.
With `Cc1ccc(NC(=O)CSC2=C(C#N)C(c3ccco3)C3=C(CCCC3=O)N2)cc1` (centres undefined), the cell count in assay [1] was 382. Besides, the inhibition is 1.6% (inactive) in [1], -118% (inactive) in assay [2], -0.584% (inactive) in assay [4] and 32.7% (inactive) in [9]. In assay [2], this molecule had a nuclei count of 144%. In addition, the z-score in assay [3] (setting [10]) is 1.1; in assay [3] (setting [11]) it was -0.193; in assay [3] (setting [12]), -0.0699. The fluorescence slope in assay [5] was -0.438 (inactive). Moreover, the NADPH fluorescence slope in assay [6] was -5.7e-07 (inactive). In [7], the slope is 0.00635 (inactive). Moreover, in [8], the molecule was classed as inactive.
As for `CC(C)C1Cc2c(sc3c2c(=O)n(-c2ccccc2)c2nncn32)CO1` (centres undefined), in assay [1], the cell count was 603. Further, the inhibition in [1] was -21.3% (inactive); in assay [2], -90.9% (inactive); in [4], 3.56% (inactive); in assay [9], -0.205% (inactive). For the same molecule, the nuclei count in [2] turned out to be 179%. The figures for the z-score in assay [3] (setting [10]), in assay [3] (setting [11]) and in assay [3] (setting [12]) were -0.575, -0.884 and 1.06, respectively. Besides, the fluorescence slope in assay [5] was -0.379 (inactive). Further, the NADPH fluorescence slope in assay [6] is -5.4e-05 (inactive). The slope in assay [7] was 0.00589 (inactive). Also, the molecule was called inactive in assay [8].
In the case of `O/N=C(\c1ccc2c(c1)OCCO2)C1CCCCC1`, the cell count in [1] is 483. The inhibition in [1] is -8.4% (inactive); in assay [2], 0.8% (inactive); in assay [4] it was -1.98% (inactive); in assay [9] it was 124% (active). The molecule also came in with a nuclei count in assay [2] of 88.1%. For the same molecule, the z-score in assay [3] (setting [10]) is -0.525; in [3] (setting [11]), -0.257; in assay [3] (setting [12]), 1.15. Further, in assay [5], the fluorescence slope was -0.497 (inactive). For the same molecule, the NADPH fluorescence slope in assay [6] was -3.9e-05 (inactive). Further, the slope in assay [7] is 0.00548 (inactive). Moreover, the result in assay [8] was inactive.
`Clc1ccccc1-c1nnc2sc(-c3ccco3)nn12`: the cell count in assay [1] was 568. Also, the inhibition in assay [1] is -10.6% (inactive); in assay [2] it was 37.2% (inactive); in [4], 4.72% (inactive); in assay [9] it was 85.1% (active). The nuclei count in assay [2] was determined as 88.5%. Further, the z-score in [3] (setting [10]) was -0.391; in assay [3] (setting [11]), -0.433; in [3] (setting [12]), 1.6. Besides, the fluorescence slope in [5] is -0.43 (inactive). In [6], the NADPH fluorescence slope is -4.6e-05 (inactive). Besides, the slope in assay [7] was 0.00572 (inactive). In assay [8], the call was inactive.
Consider `O=c1c(F)cn(C2CCCO2)c(=O)n1Cc1ccccc1Cl` (centres undefined), for which the cell count in [1] came to 614. The inhibition in assay [1] is 1.6% (inactive); in assay [2], 11.4% (inactive); in [4], 0.671% (inactive); in [9], 4.11% (inactive). Besides, the nuclei count in [2] came to 203%. Moreover, the z-score worked out at 0.269 in [3] (setting [10]), 0.415 in assay [3] (setting [11]) and 0.187 in assay [3] (setting [12]). Further, the fluorescence slope in assay [5] was -0.534 (inactive). Besides, in assay [6], the NADPH fluorescence slope is -7.3e-05 (inactive). Further, in [7], the slope is 0.00591 (inactive). The result in assay [8] was inactive.
Regarding `OCCOCCNc1ncnc2c1cnn2-c1ccccc1`, the cell count in assay [1] worked out at 472. Further, the inhibition in assay [1] is -2% (inactive); in assay [2], -38.9% (inactive); in assay [4] it was 16.8% (inactive); in assay [9], 0.488% (inactive). Moreover, in assay [2], the nuclei count stood at 162%. For the same molecule, the z-score was -0.85 in assay [3] (setting [10]), 1.86 in assay [3] (setting [11]) and 0.161 in assay [3] (setting [12]). Moreover, in [5], the fluorescence slope is -0.374 (inactive). Moreover, in assay [6], the NADPH fluorescence slope is -1.3e-05 (inactive). In addition, the slope in [7] was 0.00585 (inactive). In assay [8], the outcome was inactive.
As to `CSC(=Nc1ccccc1)C1=C(O)COC1=O`, in assay [1], the cell count is 315. For the same molecule, the inhibition in [1] was -17.4% (inactive); in assay [2], -75.7% (inactive); in [4] it was 5.26% (inactive); in assay [9], -2.91% (inactive). The molecule also showed a nuclei count in assay [2] of 139%. Further, the figures for the z-score in assay [3] (setting [10]), in assay [3] (setting [11]) and in [3] (setting [12]) were 1.64, -0.593 and -1.01, respectively. Also, the fluorescence slope in [5] is -0.419 (inactive). Besides, the NADPH fluorescence slope in [6] was -8.2e-05 (inactive). For the same molecule, in [7], the slope was 0.00729 (inactive). The outcome in [8] was inactive.
For the molecule `O=C(O)CC(NCc1ccco1)C(=O)OCC1CCCO1` (centres undefined), in assay [1], the cell count is 557. Further, the inhibition in [1] is -3.4% (inactive); in assay [2] it was -26.1% (inactive); in [4], 5.26% (inactive); in assay [9], 17.1% (inactive). Moreover, the nuclei count in assay [2] is 134%. For the same molecule, the z-score was 0.185 in assay [3] (setting [10]), -1.18 in assay [3] (setting [11]) and -0.884 in assay [3] (setting [12]). The fluorescence slope in [5] is -0.369 (inactive). Further, the NADPH fluorescence slope in assay [6] is -2.3e-05 (inactive). Besides, the slope in [7] is 0.00498 (inactive). Also, the molecule was called inactive in assay [8].
With `O=c1[nH]c(=O)n(Cc2ccco2)c2c1C(C(F)(F)F)(C(F)(F)F)N=C(c1ccco1)N2`, the cell count in assay [1] came out at 505. In addition, the inhibition is -2.5% (inactive) in assay [1], -212% (inactive) in [2], 1.75% (inactive) in assay [4] and -4.12% (inactive) in assay [9]. Also, in assay [2], the nuclei count was determined as 132%. For the same molecule, the z-score is -0.683 in [3] (setting [10]), -0.978 in assay [3] (setting [11]) and -0.242 in assay [3] (setting [12]). In addition, in assay [5], the fluorescence slope is -0.502 (inactive). Also, the NADPH fluorescence slope in [6] is -5.4e-05 (inactive). In assay [7], the slope was 0.00631 (inactive). In addition, in assay [8], the outcome was inactive.
For the molecule `CC(C)Oc1ccc(Cc2c(O)nc(NCCCN(C)C)[nH]c2=O)cc1`, in assay [1], the cell count was determined as 383. Besides, the inhibition in assay [1] is -15.2% (inactive); in [2], -285% (inactive); in assay [4] it was -2.07% (inactive); in assay [9], 26.1% (inactive). The nuclei count in assay [2] was found to be 152%. The z-score in assay [3] (setting [10]) is -0.061; in assay [3] (setting [11]), -1.61; in [3] (setting [12]) it was -0.785. The fluorescence slope in assay [5] is -0.396 (inactive). For the same molecule, in [6], the NADPH fluorescence slope is -1e-05 (inactive). Besides, the slope in assay [7] is 0.00657 (inactive). In addition, in assay [8], the call was inactive.
